Series [1] relates to Mus musculus. In words: Toxicity in ICR mouse assessed as body weight loss at 20 mg/kg, iv administered once daily for 12 days. It counts as organism-based. To be noted: in vivo, 288 h. The method in brief: (§1)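 Healthy ICR mice dosed at 20 mg/kg for 12 days; normal tissues examined for vacuoles, body weight and blood chemistry assessed.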
The subject of series [2] is Mus musculus. In words: Toxicity in ICR mouse assessed as effect on ALT level in serum at 20 mg/kg, iv administered once daily for 12 days. To be noted: in vivo, 288 h. It counts as organism-based. Summed up: as §1
Series [3] concerns Mus musculus. In words: Toxicity in ICR mouse assessed as effect on AST level in serum at 20 mg/kg, iv administered once daily for 12 days. It counts as organism-based. As to conditions: in vivo, 288 h. The method in brief: as §1
For series [4], the system named is Mus musculus. In words: Induction of vacuolization in ICR mouse at 20 mg/kg, iv administered once daily for 12 days measured post last dose by H and E staining based light microscopic method. It counts as organism-based. As to conditions: in vivo, 288 h. The method in brief:
as §1

In series [5] the test system is MDA-MB-435S. In words: Antiproliferative activity against human MDA-MB-435S cells after 48 hrs by MTS assay. It counts as functional, cell-based.
Series [6] has as its system MDA-MB-231. In words: Induction of methuosis in human MDA-MB-231 cells assessed as increase in vacuole formation at 1 uM after 24 hrs by phase contrast microscopic analysis relative to control. It counts as functional.
In series [7] the test system is MCF7. In words: Antiproliferative activity against human MCF7 cells after 48 hrs by MTS assay. As to conditions: MCF7, 48 h. It counts as functional, cell-based. Background: Formazan colour is commonly taken as a measure of viable cells.
The subject of series [8] is MCF-10A. In words: Cytotoxicity against human MCF10A cells assessed as reduction in cell viability after 48 hrs by MTS assay. It counts as cell-based.
For series [9], the system named is HCT-116. In words: Antiproliferative activity against human HCT116 cells after 48 hrs by MTS assay. It counts as functional, cell-based. As to conditions: HCT-116, 48 h.
The subject of series [10] is SK-MEL-30. In words: Antiproliferative activity against human SK-MEL-30 cells after 48 hrs by MTS assay. It counts as functional, cell-based. As to conditions: SK-MEL-30, 48 h.
Series [11] is described as follows: Half life in Balb/c nude mouse at 1 mg/kg, iv. It counts as ADME, organism-based. To be noted: in vivo.
For series [12], the system named is MDA-MB-231. In words: Antiproliferative activity against human MDA-MB-231 cells after 48 hrs by MTS assay. It counts as functional, cell-based. As to conditions: MDA-MB-231, 48 h.
Series [13] concerns MDA-MB-231. In words: Antitumor activity against human MDA-MB-231 cells xenografted in Balb/c nude mouse assessed as tumor growth inhibition at 20 mg/kg, iv administered once daily for 13 days measured 6 hrs post last dose relative to control. It counts as functional. As to conditions: MDA-MB-231, iv, read-out: TGI. Summed up:
(§2)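 Female BALB/c nude mice (4–6 weeks) injected subcutaneously with 5×10^6 MDA-MB-231 cells; at ~100 mm3 (length×width²×0.5) randomized (n = 6) and dosed iv by tail vein once daily at 5 or 20 mg/kg in 10% Kolliphor HS 15 in saline, or vehicle; tumor volume and weight measured daily; tumors excised 6 h after final dose, H&E stained.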
Background: In xenograft studies the graft and the host belong to different species.

Series [14] deals with SK-MEL-28. In words: Antiproliferative activity against human SK-MEL-28 cells after 48 hrs by MTS assay. It counts as functional, cell-based. To be noted: SK-MEL-28, 48 h.
Series [15] relates to Mus musculus. In words: Toxicity in Balb/c nude mouse xenografted with human MDA-MB-231 cells assessed as body weight loss at 5 to 20 mg/kg, iv administered once daily for 13 days measured daily during compound dosing. As to conditions: in vivo, 312 h.
The test system of series [16] is HepG2. In words: Antiproliferative activity against human HepG2 cells after 48 hrs by MTS assay. To be noted: HepG2, 48 h. It counts as functional, cell-based.
Series [17] concerns A-375. In words: Antiproliferative activity against human A375 cells after 48 hrs by MTS assay. It counts as functional, cell-based. As to conditions: A-375, 48 h.
The nature of series [18]: Clearance in Balb/c nude mouse at 1 mg/kg, iv. It counts as ADME, organism-based. To be noted: in vivo.
In series [19] the test system is MDA-MB-231. In words: Induction of methuosis in human MDA-MB-231 cells assessed as increase in vacuole formation at 10 uM after 24 hrs by phase contrast microscopic analysis relative to control. It counts as functional.
The subject of series [20] is A549. In words: Antiproliferative activity against human A549 cells after 48 hrs by MTS assay. As to conditions: A549, 48 h. It counts as functional, cell-based.
The test system of series [21] is MDA-MB-231. In words: Antitumor activity against human MDA-MB-231 cells xenografted in Balb/c nude mouse assessed as tumor growth inhibition at 5 mg/kg, iv administered once daily for 13 days measured 6 hrs post last dose relative to control. It counts as functional. As to conditions: MDA-MB-231, iv, read-out: TGI. The method in brief:
as §2

The nature of series [22]: Volume of distribution in Balb/c nude mouse at 1 mg/kg, iv. It counts as ADME, organism-based. To be noted: in vivo.
Series [23] concerns BGC-823. In words: Antiproliferative activity against human BGC823 cells after 48 hrs by MTS assay. It counts as functional, cell-based. As to conditions: BGC-823, 48 h.

Some results are limits rather than exact numbers.

What is called IC50 is the concentration that gives 50% inhibition. As usually defined, the half-life is how long it takes for the measured level to halve. Lower therefore signals fast loss. The term clearance denotes the rate of elimination divided by the concentration. The low end stands for a low capacity for elimination, the high end for a high capacity for elimination. One may read the Vd as the apparent volume that relates the amount in the body to the concentration in plasma or blood. A lower Vd goes with little distribution into tissue.

For `Cc1ccc(NC(=O)c2cccc(C(F)(F)F)c2)cc1Nc1cc(-c2cccnc2)nc2[nH]ccc12.Cl`, the Activity entry in series [1], in series [2], in series [3] and in [4] was “Non-Toxic” throughout.

In the case of `Cc1ccc(NC(=O)c2cccc(C(F)(F)F)c2)cc1Nc1cc(-c2cccnc2)nc2[nH]ccc12`, the IC50 is 2270 nM in series [5]; 2610 nM in series [7]; > 10000 nM in series [8]; 1010 nM in [9]; 1660 nM in [10]; 1570 nM in series [12]. Also, the IC50 in [14] was 1370 nM; in series [16], 1200 nM; in [17], 326 nM; in series [20] it was 1890 nM; in series [23], 1570 nM. Further, the Activity is recorded as 99.75% in series [6], “Non-Toxic” in series [15] and 100% in [19]. The half-life in series [11] was 8.74 h. For the same compound, in series [13], the inhibition in vivo at 20 mg/kg was 60.1%. The clearance in series [18] stood at 36.5 mL/min/kg. For the same compound, in [21], the inhibition in vivo at 5 mg/kg was found to be 25.9%. The same compound came in with a Vd in series [22] of 15.5 L/kg.
